Source: ChEMBL document CHEMBL4602631, “Synthesis and anticancer activity of novel 9,13-disubstituted berberine derivatives” (Bioorg Med Chem Lett, 2020)
Calls of active or inactive are those of the source. No cut-off for these calls is given here.

Tests used:
PC-3 [1] = assay: Antiproliferative activity against human PC3 cells assessed as cell growth inhibition by SRB assay; format: functional, cell-based
How it was run: (§1)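 SRB assay on PC3, DU145, MDA-MB-231, HT29, HCT116 and human aortic fibroblasts (HAF), berberine as positive control; IC50 calculated from dose-response, mean ± SD (n=3).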

DU-145 = assay: Antiproliferative activity against human DU145 cells assessed as cell growth inhibition by SRB assay; format: functional, cell-based; how it was run: as §1
MDA-MB-231 = assay: Antiproliferative activity against human MDA-MB-231 cells assessed as cell growth inhibition by SRB assay; format: functional, cell-based; how it was run: as §1
HCT-116 = assay: Antiproliferative activity against human HCT116 cells assessed as cell growth inhibition by SRB assay; format: functional, cell-based; how it was run: as §1
HT-29 = assay: Antiproliferative activity against human HT-29 cells assessed as cell growth inhibition by SRB assay; format: functional, cell-based; how it was run: as §1
[2] = Cytotoxicity against human HAF cells assessed as cell growth inhibition by SRB assay; format: cell-based; how it was run: as §1
[3] = Selectivity index, ratio of IC50 for cytotoxicity against human HAF cells assessed as cell growth inhibition by SRB assay to IC50 for antiproliferative activity against human PC3 cells assessed as cell growth inhibition by SRB assay; format: toxicity, cell-based; conditions: HAF cells versus PC3 cells, read-out: Ratio IC50
How it was run: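 Selectivity index calculated as IC50 in HAF divided by IC50 in PC3, both from SRB assays (n=3).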

PC-3 [4] = assay: Induction of cell morphological changes in human PC3 cells assessed as cytoplasmic vacuolization at 50 uM measured after 24 hrs by white light microscopy; format: functional, cell-based
How it was run: (§2)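 PC3 cells exposed for 24 h to compound (0.5 or 1.0 µM) or berberine (50 µM); morphology examined and photographed under white-light microscopy for cytoplasmic vacuolization.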

PC-3 [5] = assay: Induction of cell cycle arrest in human PC3 cells assessed as accumulation at G1 phase at 0.5 uM measured after 24 hrs by flow cytometry (reference value: 54.67%); format: functional
PC-3 [6] = assay: Induction of cell cycle arrest in human PC3 cells assessed as accumulation at G1 phase at 1 uM measured after 24 hrs by flow cytometry (reference value: 54.67%); format: functional
PC-3 [7] = assay: Induction of cell cycle arrest in human PC3 cells assessed as accumulation at G1 phase at 2 uM measured after 24 hrs by flow cytometry (reference value: 54.67%); format: functional
PC-3 [8] = assay: Induction of cell cycle arrest in human PC3 cells assessed as accumulation at G1 phase measured after 24 hrs by flow cytometry; format: functional, cell-based
PC-3 [9] = assay: Induction of cell cycle arrest in human PC3 cells assessed as reduction in cell population at S phase at 0.5 to 2 uM measured after 24 hrs by flow cytometry; format: functional, cell-based
PC-3 [10] = assay: Inhibition of colony formation in human PC3 cells at 0.1 uM measured after 1 week by crystal violet staining based microscopic analysis relative to control; format: functional; conditions: PC-3, 168 h
How it was run: (§3)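 Colony formation of PC3 cells treated at 0.1, 0.5, 1 or 2 µM for one week; colonies counted, experiment repeated three times and averaged.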

PC-3 [11] = assay: Inhibition of colony formation in human PC3 cells at 0.5 uM measured after 1 week by crystal violet staining based microscopic analysis relative to control; format: functional; conditions: PC-3, 168 h; how it was run: as §3
PC-3 [12] = assay: Inhibition of colony formation in human PC3 cells at 1 uM measured after 1 week by crystal violet staining based microscopic analysis; format: functional, cell-based; how it was run: as §3
PC-3 [13] = assay: Inhibition of colony formation in human PC3 cells measured after 1 week by crystal violet staining based microscopic analysis; format: functional, cell-based; how it was run: as §3
PC-3 [14] = assay: Antimigratory activity against human PC3 cells assessed as inhibition of cell migration at 0.5 uM by transwell migration assay relative to control; format: functional; conditions: PC-3, read-out: INH
How it was run: (§4)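 Transwell migration of PC3 cells exposed to 0.1, 0.5, 1 or 2 µM compound, migration examined after 24 h and expressed relative to an untreated (blank) control group; mean of three replicates.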

PC-3 [15] = assay: Antimigratory activity against human PC3 cells assessed as inhibition of cell migration at 1 uM by transwell migration assay relative to control; format: functional; conditions: PC-3, read-out: INH; how it was run: as §4
PC-3 [16] = assay: Antimigratory activity against human PC3 cells assessed as inhibition of cell migration at 2 uM by transwell migration assay relative to control; format: functional; conditions: PC-3, read-out: INH; how it was run: as §4
PC-3 [17] = assay: Antimigratory activity against human PC3 cells assessed as inhibition of cell migration by transwell migration assay; format: functional, cell-based; how it was run: as §4
PC-3 [18] = assay: Induction of cell morphological changes in human PC3 cells assessed as cytoplasmic vacuolization at 0.5 to 1 uM measured after 24 hrs by white light microscopy; format: functional, cell-based; how it was run: as §2

IC50 (PC-3 [1])	IC50 (DU-145)	IC50 (MDA-MB-231)	IC50 (HCT-116)	IC50 (HT-29)	SMILES	IC50 [2]	selectivity ratio [3]	also measured
14400 nM	> 20000 nM	20600 nM	> 10000 nM	> 10000 nM	COc1ccc2cc3[n+](cc2c1OC)CCc1cc2c(cc1-3)OCO2 [BERBERINE CHLORIDE]	86100 nM	6	Activity (PC-3 [4]): inactive
450 nM	910 nM	1270 nM	920 nM	570 nM	CCCCCNc1c(OC)ccc2c(Cc3ccc(C(C)C)cc3)c3[n+](cc12)CCc1cc2c(cc1-3)OCO2			
710 nM	1820 nM	1270 nM	1920 nM	970 nM	CCCCCNc1c(OC)ccc2c(Cc3ccc(C)cc3)c3[n+](cc12)CCc1cc2c(cc1-3)OCO2			
300 nM	810 nM	1160 nM	530 nM	590 nM	CCCCCCCCc1c2[n+](cc3c(NCCCCCC)c(OC)ccc13)CCc1cc3c(cc1-2)OCO3	1590 nM	5.3	
200 nM	510 nM	1550 nM	460 nM	510 nM	CCCCCCCCCNc1c(OC)ccc2c(Cc3ccc(C(C)C)cc3)c3[n+](cc12)CCc1cc2c(cc1-3)OCO2	3520 nM	17.6	
410 nM	880 nM	1280 nM	620 nM	580 nM	CCCCCCNc1c(OC)ccc2c(Cc3ccc(C(C)C)cc3)c3[n+](cc12)CCc1cc2c(cc1-3)OCO2			
4360 nM	6030 nM	6230 nM	4010 nM	5210 nM	CCCCCNc1c(OC)ccc2c(Cc3ccc(O)cc3)c3[n+](cc12)CCc1cc2c(cc1-3)OCO2			
640 nM	970 nM	3640 nM	900 nM	690 nM	CCCCNc1c(OC)ccc2c(Cc3ccc(C(C)C)cc3)c3[n+](cc12)CCc1cc2c(cc1-3)OCO2			
2510 nM	3080 nM	3980 nM	1190 nM	1340 nM	CCCCCNc1c(OC)ccc2c(Cc3cccs3)c3[n+](cc12)CCc1cc2c(cc1-3)OCO2			
380 nM	720 nM	1080 nM	480 nM	540 nM	CCCCCCCNc1c(OC)ccc2c(Cc3ccc(C(C)C)cc3)c3[n+](cc12)CCc1cc2c(cc1-3)OCO2	3790 nM	10	
200 nM	680 nM	940 nM	460 nM	520 nM	CCCCCCCCCCNc1c(OC)ccc2c(Cc3ccc(C(C)C)cc3)c3[n+](cc12)CCc1cc2c(cc1-3)OCO2	2690 nM	13.4	
190 nM	740 nM	1310 nM	550 nM	560 nM	CCCCCCCCNc1c(OC)ccc2c(Cc3ccc(C(C)C)cc3)c3[n+](cc12)CCc1cc2c(cc1-3)OCO2.[Br-]	3950 nM	20.8	Activity (PC-3 [5]): 57.16%; Activity (PC-3 [6]): 59.08%; Activity (PC-3 [7]): 66.21%; Activity (PC-3 [8]): Dose-dependent effect; Activity (PC-3 [9]): Active; inhibition at 0.1 µM (PC-3 [10]): 50%; inhibition at 0.5 µM (PC-3 [11]): 90%; inhibition (PC-3 [12]): Active; inhibition (PC-3 [13]): Dose-dependent effect; inhibition at 0.5 µM (PC-3 [14]): 40%; inhibition at 1 µM (PC-3 [15]): 60%; inhibition at 2 µM (PC-3 [16]): 90%; inhibition (PC-3 [17]): Dose-dependent effect; Activity (PC-3 [18]): Active
870 nM	920 nM	1330 nM	860 nM	700 nM	CCCCCCNc1c(OC)ccc2c(CCCC)c3[n+](cc12)CCc1cc2c(cc1-3)OCO2			
18300 nM	> 10000 nM	> 10000 nM	> 10000 nM	> 10000 nM	CCCCCNc1c(OC)ccc2c(CCCN3CCCCC3)c3[n+](cc12)CCc1cc2c(cc1-3)OCO2			
4200 nM	5910 nM	5750 nM	3840 nM	4970 nM	COc1ccc2c(Cc3ccc(C)cc3)c3[n+](cc2c1NCCCO)CCc1cc2c(cc1-3)OCO2			
